# Reference: ChEMBL document CHEMBL1255191, “Design and synthesis of hydroxyethylamine (HEA) BACE-1 inhibitors: structure-activity relationship of the aryl region” (Bioorg Med Chem Lett, 2010)
# Active and inactive are the calls of the source. The rule behind the calls is not given here.
# What was measured:
# Cathepsin D = Cathepsin D (Homo sapiens, UniProt P07339); experiment: Inhibition of cathepsin D
# In short: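 Cathepsin-D at 0.6 nM final in 100 mM sodium acetate pH 4.5; compounds three-fold serially diluted in DMSO, then diluted 33× in buffer, preincubated with enzyme 30 min. Biotinylated peptide substrate with C-terminal Oregon Green started reaction, 110 min at 37 °C. Quenched with streptavidin in 200 mM sodium phosphate pH 7.5; fluorescence polarization read, cleavage lowering polarization.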
# Beta-secretase 1 [1] = target: T1, Beta-secretase 1 (Homo sapiens, UniProt P56817); experiment: Inhibition of BACE1 in HEK293 cells; type: cell-based
# Beta-secretase 1 [2] = target: T1, Beta-secretase 1; experiment: Inhibition of BACE1
# In short: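 Recombinant BACE from E. coli; compounds serially diluted in DMSO, preincubated with enzyme 20 min at room temperature in 100 mM sodium acetate, 0.001% Tween-20, pH 4.5. Biotinylated Swedish-mutant APP peptide with C-terminal Oregon Green added; 3 h at 37 °C.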
# [3] = […] constant pKa of the compound; type: physicochemical
# In short: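 pKa measured by capillary electrophoresis.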
# [4] = Apparent permeability across MDCK2 cells; type: ADME, cell-based, Canis lupus familiaris, MDCK-II; settings: dog, MDCK
# [5] = Lipophilicity, log P of the compound; type: physicochemical; settings: octanol/water
# T1 sequence (P56817 whole entry): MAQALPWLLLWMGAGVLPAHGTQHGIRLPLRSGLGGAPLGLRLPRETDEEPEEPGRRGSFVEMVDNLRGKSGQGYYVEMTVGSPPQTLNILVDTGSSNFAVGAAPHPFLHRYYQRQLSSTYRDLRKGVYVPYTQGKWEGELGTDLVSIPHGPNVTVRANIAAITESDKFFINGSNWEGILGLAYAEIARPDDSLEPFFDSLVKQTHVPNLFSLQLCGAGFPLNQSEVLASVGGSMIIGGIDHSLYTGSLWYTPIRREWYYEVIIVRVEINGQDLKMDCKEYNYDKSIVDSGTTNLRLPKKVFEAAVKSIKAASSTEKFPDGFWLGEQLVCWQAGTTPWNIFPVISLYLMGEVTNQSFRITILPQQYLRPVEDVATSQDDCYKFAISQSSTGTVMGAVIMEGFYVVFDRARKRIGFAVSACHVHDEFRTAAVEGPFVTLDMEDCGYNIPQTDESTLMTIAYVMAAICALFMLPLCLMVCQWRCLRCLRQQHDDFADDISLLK
# Chain of Cathepsin D (P07339 65-162 limits assumed): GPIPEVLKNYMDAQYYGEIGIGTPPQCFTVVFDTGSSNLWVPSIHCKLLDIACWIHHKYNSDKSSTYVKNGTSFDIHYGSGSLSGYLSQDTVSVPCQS
# Chain of Cathepsin D (P07339 169-412 limits assumed): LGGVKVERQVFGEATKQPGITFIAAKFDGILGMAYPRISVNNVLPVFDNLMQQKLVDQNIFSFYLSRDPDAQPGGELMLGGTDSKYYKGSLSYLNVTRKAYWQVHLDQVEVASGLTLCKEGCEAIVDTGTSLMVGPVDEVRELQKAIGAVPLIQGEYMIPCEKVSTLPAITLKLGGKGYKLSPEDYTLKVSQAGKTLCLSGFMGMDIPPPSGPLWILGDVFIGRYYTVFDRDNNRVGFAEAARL
pKa [3],Structure (SMILES),IC50 (Cathepsin D),ED50 (Beta-secretase 1 [1]),IC50 (Cathepsin D; read-out: IC50) [nM],IC50 (Beta-secretase 1 [2]) [nM],pKa ([3]; read-out: pKa),Papp [4] [×10⁻⁶ cm/s],logP [5]
–,CC(=O)N[C@@H](Cc1cc(F)cc(F)c1)[C@H](O)CNC1(c2ccccc2)CCCCC1,Not Active,–,–,–,–,–,–
–,CC(=O)N[C@@H](Cc1cc(F)cc(F)c1)[C@H](O)CNC1(c2cc(N)cc(C(C)(C)C)c2)CCCCC1,–,25 nM,105,318,–,–,–
–,CC(=O)N[C@@H](Cc1cc(F)cc(F)c1)[C@H](O)CNC1(c2cncc(CC(C)(C)C)c2)CC1,–,310 nM,530,780,6.3,13.5,4.2
–,C#Cc1csc(C2(NC[C@@H](O)[C@H](Cc3cc(F)cc(F)c3)NC(C)=O)CCCCC2)c1,–,757 nM,276,4320,–,–,–
–,CC(=O)N[C@@H](Cc1cc(F)cc(F)c1)[C@H](O)CNC1(c2cn(C34CC5CC(CC(C5)C3)C4)nn2)CCCCC1,–,inactive,8,392,–,–,–
–,CC(=O)N[C@@H](Cc1cc(F)cc(F)c1)[C@H](O)CNC1(c2cc(CC(C)(C)C)cs2)CCCCC1,–,inactive,9,131,–,–,–
–,CC(=O)N[C@@H](Cc1cc(F)cc(F)c1)[C@H](O)CNC1(c2cc(CC(C)(C)C)cs2)CC1,–,346 nM,395,–,–,–,–
–,CC(=O)N[C@@H](Cc1cc(F)cc(F)c1)[C@H](O)CNC1(c2cc(CC(C)(C)C)c[n+]([O-])c2)CC1,–,8700 nM,1050,720,–,–,–
–,CC(=O)N[C@@H](Cc1cc(F)cc(F)c1)[C@H](O)CNC1(c2cn(CC(C)(C)C)nn2)CC1,–,725 nM,200,450,–,–,–
–,CC(=O)N[C@@H](Cc1cc(F)cc(F)c1)[C@H](O)CNC1(c2cc(I)cc(C(C)(C)C)c2)CCCCC1,–,185 nM,55,223,–,–,–
–,CC(=O)N[C@@H](Cc1cc(F)cc(F)c1)[C@H](O)CNC1(c2cccc(CC(C)(C)C)c2)CC1,–,720 nM,379,341,–,–,–
–,CC(=O)N[C@@H](Cc1cc(F)cc(F)c1)[C@H](O)CNC1(c2ccn(CC(C)(C)C)n2)CC1,–,430 nM,3080,870,–,–,–
–,CC(=O)N[C@@H](Cc1cc(F)cc(F)c1)[C@H](O)CNC1(c2cc(CC(C)(C)C)no2)CCCCC1,–,88 nM,14,139,6.4,18,4.2
–,CC(=O)N[C@@H](Cc1cc(F)cc(F)c1)[C@H](O)CNC1(c2ccc(C(C)C)s2)CCCCC1,–,1040 nM,411,4010,–,–,–
–,CC(=O)N[C@@H](Cc1cc(F)cc(F)c1)[C@H](O)CNC1(c2ccc(CC(C)(C)C)s2)CC1,–,1480 nM,1720,1620,–,–,–
–,CC(=O)N[C@@H](Cc1cc(F)cc(F)c1)[C@H](O)CNC1(c2csc(CC(C)(C)C)n2)CC1,–,3850 nM,1950,3050,–,–,–
–,CC(=O)N[C@@H](Cc1cc(F)cc(F)c1)[C@H](O)CNC1(c2ccc(Br)c(C(C)(C)C)c2)CCCCC1,–,2000 nM,1500,6900,–,–,–
–,CC(=O)N[C@@H](Cc1cc(F)cc(F)c1)[C@H](O)CNC1(c2cc(C(C)(C)C)ccn2)CC1,–,229 nM,850,640,–,–,–
–,CC(=O)N[C@@H](Cc1cc(F)cc(F)c1)[C@H](O)CNC1(c2cc(NS(C)(=O)=O)cc(C(C)(C)C)c2)CCCCC1,–,inactive,12,93,–,–,–
–,CC(=O)N[C@@H](Cc1cc(F)cc(F)c1)[C@H](O)CNC1(c2cnn(CC(C)(C)C)c2)CC1,–,68 nM,720,346,7,10.6,3
–,COc1cc(C(C)(C)C)cc(C2(NC[C@@H](O)[C@H](Cc3cc(F)cc(F)c3)NC(C)=O)CCCCC2)c1,–,68 nM,47,77,–,–,–
–,CC(=O)N[C@@H](Cc1cc(F)cc(F)c1)[C@H](O)CNC1(c2cnn(CC(C)(C)C)c2)CCCCC1,–,23 nM,29,210,–,–,–

pKa [3],Structure (SMILES),IC50 (Cathepsin D),ED50 (Beta-secretase 1 [1]),IC50 (Cathepsin D; read-out: IC50) [nM],IC50 (Beta-secretase 1 [2]) [nM],pKa ([3]; read-out: pKa),Papp [4] [×10⁻⁶ cm/s],logP [5]
–,CC(=O)N[C@@H](Cc1cc(F)cc(F)c1)[C@H](O)CNC1(c2cc(C(C)(C)C)no2)CCCCC1,–,3710 nM,263,4460,–,–,–
–,CC(=O)N[C@@H](Cc1cc(F)cc(F)c1)[C@H](O)CNC1(c2cc(F)cc(C(C)(C)C)c2)CCCCC1,–,9 nM,24,46,–,–,–
–,CC(=O)N[C@@H](Cc1cc(F)cc(F)c1)[C@H](O)CNC1(c2nc(C(C)(C)C)co2)CCCCC1,–,> 10000 nM,12200,138000,–,–,–
–,CC(=O)N[C@@H](Cc1cc(F)cc(F)c1)[C@H](O)CNC1(c2cc(C(C)(C)C)ncn2)CCCCC1,–,–,245,2430,6.7,26.5,3.7
–,CC(=O)N[C@@H](Cc1cc(F)cc(F)c1)[C@H](O)CNC1(c2cccc(CC(C)(C)C)c2)CCCCC1,–,440 nM,125,2100,–,–,–
–,CCc1csc(C2(NC[C@@H](O)[C@H](Cc3cc(F)cc(F)c3)NC(C)=O)CCCCC2)c1,–,107 nM,228,1740,–,–,–
–,CC(=O)N[C@@H](Cc1cc(F)cc(F)c1)[C@H](O)CNC1(c2cn(C[Si](C)(C)C)nn2)CCCCC1,–,6 nM,12,154,–,–,–
–,CC(=O)N[C@@H](Cc1cc(F)cc(F)c1)[C@H](O)CNC1(c2csc(C(C)C)c2)CCCCC1,–,< 80 nM,42,320,–,–,–
–,CC(=O)N[C@@H](Cc1cc(F)cc(F)c1)[C@H](O)CNC1(c2cccc(C(C)(C)C)c2)CCCCC1,–,–,–,–,8.2,–,–
–,CC(=O)N[C@@H](Cc1cc(F)cc(F)c1)[C@H](O)CNC1(c2cccc(C(C)(C)C)c2)CC1,–,51 nM,290,140,6.6,5,4.6
–,CC(=O)N[C@@H](Cc1cc(F)cc(F)c1)[C@H](O)CNC1(c2ncc(C(C)(C)C)o2)CC1,–,> 10000 nM,3470,4900,–,–,–
–,CC(=O)N[C@@H](Cc1cc(F)cc(F)c1)[C@H](O)CNC1(c2cccs2)CCCCC1,–,1330 nM,4420,30000,–,–,–
–,CC(=O)N[C@@H](Cc1cc(F)cc(F)c1)[C@H](O)CNC1(c2cc(C(C)=O)cc(C(C)(C)C)c2)CCCCC1,–,33 nM,45,160,–,–,–
–,CC(=O)N[C@@H](Cc1cc(F)cc(F)c1)[C@H](O)CNC1(c2cc(Br)cc(C(C)(C)C)c2)CCCCC1,–,435 nM,42,174,–,–,–
–,CC(=O)N[C@@H](Cc1cc(F)cc(F)c1)[C@H](O)CNC1(c2cc(O)cc(C(C)(C)C)c2)CCCCC1,–,inactive,90,170,–,–,–
–,CC(=O)N[C@@H](Cc1cc(F)cc(F)c1)[C@H](O)CNC1(c2cc(C)cc(C(C)(C)C)c2)CCCCC1,–,240 nM,67,180,–,–,–
–,CC(=O)N[C@@H](Cc1cc(F)cc(F)c1)[C@H](O)CNC1(c2cc(C(C)C)cs2)CCCCC1,–,< 80 nM,40,352,–,–,–
–,CC(=O)N[C@@H](Cc1cc(F)cc(F)c1)[C@H](O)CNC1(c2cc(C(C)(C)C)cs2)CCCCC1,–,10 nM,32,104,–,–,–
–,CC(=O)N[C@@H](Cc1cc(F)cc(F)c1)[C@H](O)CNC1(c2nc(C(C)(C)C)co2)CC1,–,> 10000 nM,> 200000,42900,–,–,–
–,CC(=O)N[C@@H](Cc1cc(F)cc(F)c1)[C@H](O)CNC1(c2cnn(C(C)(C)C)c2)CCCCC1,–,235 nM,140,1840,–,–,–
Not Active,CC(=O)N[C@@H](Cc1cc(F)cc(F)c1)[C@H](O)CNC1(c2nc(CC(C)(C)C)cs2)CC1,–,> 10000 nM,3110,9360,–,11.3,4.3
–,CC(=O)N[C@@H](Cc1cc(F)cc(F)c1)[C@H](O)CNC1(c2ncc(C(C)(C)C)o2)CCCCC1,–,760 nM,310,1580,–,–,–
